# Measurements: ChEMBL document CHEMBL1914358, “Virtual screening targeting the urokinase receptor, biochemical and cell-based studies, synthesis, pharmacokinetic characterization, and effect on breast tumor metastasis” (J Med Chem, 2011)
# Active and inactive are the calls of the source. The calls are words filed in the database; no cut-off is given here.
# Assays:
# MDA-MB-231 [1] = test: Induction of necrosis in human MDA-MB-231 cells at 50 uM after 24 hrs by annexin V-FITC and propidium iodide staining relative to control; assay type: functional
# Outline: (§1)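 MDA-MB-231 grown in DMEM/10% FBS with penicillin/streptomycin, 37 °C, 5% CO2, to 80–90% confluence; exposed to compound or 1% DMSO control for 24 h. Cells detached, washed in cold PBS, 1×10^5 cells in binding buffer stained with annexin V-FITC and propidium iodide 15 min at 25 °C in the dark, analysed by flow cytometry; apoptotic = annexin V+/PI−, necrotic = annexin V+/PI+.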
# [2] = Apparent oral clearance in mouse at 50 mg/kg administered as single dose by HPLC-MS/MS analysis; conditions: in vivo
# HUVEC = test: Antiangiogenic activity in human HUVEC cells assessed as inhibition of tube formation by matrigel-based tube formation assay
# [3] = target: Urokinase plasminogen activator surface receptor (Homo sapiens, UniProt Q03405); test: Displacement of […] peptide from human uPAR expressed in drosophila S2 cells by fluorescence polarization assay
# Chain of Urokinase plasminogen activator surface receptor (Q03405 whole entry, the tested form may be a part): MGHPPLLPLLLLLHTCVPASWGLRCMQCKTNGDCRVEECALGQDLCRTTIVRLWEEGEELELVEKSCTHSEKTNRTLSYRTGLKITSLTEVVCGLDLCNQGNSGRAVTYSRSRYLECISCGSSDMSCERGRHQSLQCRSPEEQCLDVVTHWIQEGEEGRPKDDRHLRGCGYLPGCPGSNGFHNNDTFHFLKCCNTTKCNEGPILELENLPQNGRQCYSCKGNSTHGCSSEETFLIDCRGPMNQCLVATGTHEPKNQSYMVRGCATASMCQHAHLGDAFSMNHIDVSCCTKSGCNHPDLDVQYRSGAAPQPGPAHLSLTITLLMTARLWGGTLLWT
# Outline: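 Soluble human uPAR (residues 1-283), from stably transfected Drosophila S2 cells, was used at 500 nM with 100 nM AE147-FAM. Inhibitor range 0.78-100 μM in 0.01% Triton X-100/PBS, final 2% DMSO, triplicate. Polarization was read immediately at room temperature (ex 485/em 530 nm).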
# Nucleic Acid [4] = test: Displacement of ethidium bromide from salmon sperm DNA at 25 uM by fluorescence assay; assay type: nucleic-acid assay; conditions: Salmonidae
# Outline: (§2)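 Fluorescent intercalator displacement: loss of fluorescence from ethidium bromide bound to salmon sperm DNA, excitation 530 nm, at the stated compound concentration.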
# [5] = target: T1, Matrix metalloproteinase-9 (Homo sapiens, UniProt P14780); test: Inhibition of human MMP-9 activity in human MDA-MB-231 cells assessed as ECM degradation at 50 uM after 24 hrs by gelatin zymography assay; assay type: cell-based
# T1 sequence (P14780 whole entry): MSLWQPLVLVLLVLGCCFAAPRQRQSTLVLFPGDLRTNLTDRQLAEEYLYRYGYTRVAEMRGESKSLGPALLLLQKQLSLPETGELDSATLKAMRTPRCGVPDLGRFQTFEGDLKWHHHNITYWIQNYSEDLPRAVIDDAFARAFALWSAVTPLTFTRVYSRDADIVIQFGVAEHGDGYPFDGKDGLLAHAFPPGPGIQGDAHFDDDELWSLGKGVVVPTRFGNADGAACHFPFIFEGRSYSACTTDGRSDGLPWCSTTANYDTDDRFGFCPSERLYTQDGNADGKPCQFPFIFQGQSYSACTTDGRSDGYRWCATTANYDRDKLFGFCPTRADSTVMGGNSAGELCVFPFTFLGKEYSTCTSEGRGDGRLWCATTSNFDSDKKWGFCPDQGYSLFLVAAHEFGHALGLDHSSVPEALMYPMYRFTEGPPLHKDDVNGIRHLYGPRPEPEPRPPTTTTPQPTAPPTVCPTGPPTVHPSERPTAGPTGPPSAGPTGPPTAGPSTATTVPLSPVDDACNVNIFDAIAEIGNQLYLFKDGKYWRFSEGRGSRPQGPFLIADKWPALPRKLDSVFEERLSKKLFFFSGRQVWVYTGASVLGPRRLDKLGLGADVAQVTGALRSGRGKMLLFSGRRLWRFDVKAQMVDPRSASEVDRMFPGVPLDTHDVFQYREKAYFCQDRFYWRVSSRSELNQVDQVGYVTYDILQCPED
# Outline: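 Cells were treated with compound in serum-free medium for 24 h, and conditioned medium was concentrated and protein-normalized. Samples were run on 10% SDS gels containing 1 mg/ml gelatin. Clear bands were quantified after Coomassie staining.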
# MDA-MB-231 [6] = test: Antimetastatic activity in human MDA-MB-231 cells assessed as inhibition of cell invasion after 3 hrs by transwell assay; assay type: functional, cell-based; conditions: MDA-MB-231, 3 h
# [7] = Toxicity in po dosed NOD/SCID mouse xenografted human […] cells; assay type: organism-based; conditions: in vivo
# MDA-MB-231 [8] = test: (§3) Inhibition of human MAPK phosphorylation in MDA-MB-231 cells at 100 uM after 30 mins by Western blot analysis; assay type: cell-based
# Outline: (§4)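 MDA-MB-231 cells were exposed to 100 μM compound or 1% DMSO for 30 min and lysed in RIPA buffer with protease and phosphatase inhibitors. Equal protein was run on 4-12% gels under non-reducing conditions and transferred to nitrocellulose. Detection used HRP secondary antibody and chemiluminescence.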
# MDA-MB-231 [9] = test: Antimetastatic activity in human MDA-MB-231 cells assessed as inhibition of cell migration after 3 hrs by transwell assay; assay type: functional, cell-based; conditions: MDA-MB-231, 3 h
# Outline: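 Serum-starved (4 h) subconfluent cells, 5 × 10^4 in 0.1% FBS DMEM with compound or 1.0% DMSO, were placed in upper chambers of inserts with fibronectin-coated undersides (30 μg/ml). After 3 h at 37°C, 5% CO2, cells on the underside were methanol-fixed, hematoxylin-stained and counted in ten fields (×200). Triplicate; mean ± SE.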
# [10] = AUC (0 to infinity) in mouse at 50 mg/kg, po administered as single dose by HPLC-MS/MS analysis; conditions: plasma
# [11] = Tmax in mouse at 100 mg/kg, po administered as single dose by HPLC-MS/MS analysis; assay type: ADME, organism-based; design: dose 100 mg/kg, route oral; conditions: in vivo
# [12] = Antitumor activity against human […] cells xenografted in NOD/SCID mouse assessed as decrease in tumor volume at 150 mg/kg, po qd administered 18 days post-implantation measured after 68 days; assay type: functional; design: scale not given: the % may be the effect or the level left
# Outline: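 Female NOD/SCID mice bearing mammary fat pad TMD-231 tumours were randomized and dosed from day 18 post-implantation by daily oral gavage at 150 mg/kg or vehicle (n = 11). Caliper measurements were taken over 68 days; volume = (shorter² × longer)/2.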
# MDA-MB-231 [13] = test: Antimetastatic activity in human MDA-MB-231 cells assessed as inhibition of cell adhesion after 90 mins by crystal violet staining; assay type: functional, cell-based; conditions: MDA-MB-231, 1.5 h
# Outline: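 Wells were coated with 15 μg/ml fibronectin for 1 h at room temperature, then blocked with 3% heat-denatured BSA for 1 h at 37°C. Subconfluent cells were trypsinized, quenched with soybean trypsin inhibitor and washed in serum-free medium. 2 × 10^4 cells per well with compound, quadruplicate, 90 min at 37°C. Adherent cells were read by crystal violet at 570 nm; mean ± SE.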
# [14] = Cmax in mouse at 100 mg/kg, po administered as single dose after 5 hrs by HPLC-MS/MS analysis; assay type: ADME, organism-based; design: dose 100 mg/kg, route oral; conditions: in vivo
# Nucleic Acid [15] = test: Displacement of ethidium bromide from salmon sperm DNA at 1 uM by fluorescence assay; assay type: nucleic-acid assay; conditions: Salmonidae; outline: as §2
# MDA-MB-231 [16] = test: Induction of apoptosis in human MDA-MB-231 cells at 50 uM after 24 hrs by annexin V-FITC and propidium iodide staining relative to control; assay type: functional; outline: as §1
# TMB-231 = test: Antitumor activity against human […] cells xenografted in NOD/SCID mouse assessed as reduction in lung metastatic lesions at 150 mg/kg, po qd administered 18 days post-implantation measured after 68 days; assay type: functional, organism-based; design: dose 150 mg/kg
# Outline: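 Female NOD/SCID mice with mammary fat pad TMD-231 tumours received daily oral gavage at 150 mg/kg or vehicle from day 18 (n = 11). At study end lungs were removed and H&E stained. Metastasis number and size were assessed in 2-5 fields per sample and scored 1+ to 4+ relative to the highest sample by a blinded pathologist.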
# [17] = Half life in mouse at 100 mg/kg, po administered as single dose by HPLC-MS/MS analysis; assay type: ADME, organism-based; design: dose 100 mg/kg, route oral; conditions: in vivo
# [18] = system: hERG potassium channel KCNH2 (Homo sapiens); test: Inhibition of human ERG potassium channel (hERG) at 25 uM by fluorescence polarization assay
# MDA-MB-231 [19] = test: Antiproliferative activity against human MDA-MB-231 cells assessed as decrease in cell viability after 3 days by MTT assay; assay type: functional, cell-based; conditions: MDA-MB-231, 72 h
# Outline: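 Cells were grown at 37°C in 10% FBS-DMEM with serially diluted compound, made from 5 mM DMSO stock diluted 1:50 in medium, for 3 days. Viability was read by MTT absorbance at 570 and 630 nm.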
# Nucleic Acid [20] = test: Displacement of ethidium bromide from salmon sperm DNA at 10 uM by fluorescence assay; assay type: nucleic-acid assay; conditions: Salmonidae; outline: as §2
# CYP2C9 [21] = target: T2, CYP2C9 (Homo sapiens, UniProt P11712); test: Inhibition of CYP2C9 at 25 uM by fluorsecence-based assay; assay type: ADME
# T2 sequence (P11712 whole entry): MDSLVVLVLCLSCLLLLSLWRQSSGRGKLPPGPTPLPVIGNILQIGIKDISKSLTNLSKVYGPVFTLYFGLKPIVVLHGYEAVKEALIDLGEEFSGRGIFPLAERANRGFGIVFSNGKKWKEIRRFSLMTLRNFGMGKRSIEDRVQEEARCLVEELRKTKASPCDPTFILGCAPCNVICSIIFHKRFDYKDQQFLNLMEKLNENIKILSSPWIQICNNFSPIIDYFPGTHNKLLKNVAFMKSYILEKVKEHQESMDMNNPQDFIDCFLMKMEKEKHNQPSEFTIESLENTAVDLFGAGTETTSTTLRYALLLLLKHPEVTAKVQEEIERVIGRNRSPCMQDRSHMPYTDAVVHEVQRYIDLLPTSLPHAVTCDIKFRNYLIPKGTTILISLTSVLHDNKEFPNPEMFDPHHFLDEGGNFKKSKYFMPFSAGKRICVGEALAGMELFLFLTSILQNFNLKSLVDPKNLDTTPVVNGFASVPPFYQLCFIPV
# Outline: (§5)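 Fluorescence-based CYP2C9 assay measuring inhibition of fluorescent substrate metabolism at the stated concentration. Sulphaphenazole at 5 μM served as positive control.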
# [22] = target: T1, Matrix metalloproteinase-9; test: Inhibition of human MMP-9 activity in human MDA-MB-231 cells assessed as ECM degradation after 24 hrs by gelatin zymography assay; assay type: cell-based
# CYP2C9 [23] = target: T2, CYP2C9; test: Inhibition of CYP2C9 at 5 uM by fluorsecence-based assay
# [24] = system: hERG potassium channel KCNH2 (Homo sapiens); test: Inhibition of human ERG potassium channel (hERG) at 10 uM by fluorescence polarization assay
# [25] = system: hERG potassium channel KCNH2 (Homo sapiens); test: Inhibition of human ERG potassium channel (hERG) at 1 uM by fluorescence polarization assay
# [26] = system: hERG potassium channel KCNH2 (Homo sapiens); test: Inhibition of human ERG channel at 25 uM =
# [27] = as §3; assay type: cell-based; conditions: MDA-MB-231, 0.5 h; outline: as §4
# Cytochrome P450 2C9 = Cytochrome P450 2C9 (Homo sapiens, UniProt P11712); test: Inhibition of CYP2C9 at 1 uM by fluorsecence-based assay; assay type: ADME; outline: as §5
# Chain of Cytochrome P450 2C9 (P11712 whole entry): as above
# [28] = target: Focal adhesion kinase 1 (Homo sapiens) (UniProt Q05397); test: Inhibition of human FAK phosphorylation in MDA-MB-231 cells at 100 uM after 30 mins by Western blot analysis; assay type: cell-based; outline: as §4
# Chain of Focal adhesion kinase 1 (Homo sapiens) (Q05397 2-1052 limits assumed): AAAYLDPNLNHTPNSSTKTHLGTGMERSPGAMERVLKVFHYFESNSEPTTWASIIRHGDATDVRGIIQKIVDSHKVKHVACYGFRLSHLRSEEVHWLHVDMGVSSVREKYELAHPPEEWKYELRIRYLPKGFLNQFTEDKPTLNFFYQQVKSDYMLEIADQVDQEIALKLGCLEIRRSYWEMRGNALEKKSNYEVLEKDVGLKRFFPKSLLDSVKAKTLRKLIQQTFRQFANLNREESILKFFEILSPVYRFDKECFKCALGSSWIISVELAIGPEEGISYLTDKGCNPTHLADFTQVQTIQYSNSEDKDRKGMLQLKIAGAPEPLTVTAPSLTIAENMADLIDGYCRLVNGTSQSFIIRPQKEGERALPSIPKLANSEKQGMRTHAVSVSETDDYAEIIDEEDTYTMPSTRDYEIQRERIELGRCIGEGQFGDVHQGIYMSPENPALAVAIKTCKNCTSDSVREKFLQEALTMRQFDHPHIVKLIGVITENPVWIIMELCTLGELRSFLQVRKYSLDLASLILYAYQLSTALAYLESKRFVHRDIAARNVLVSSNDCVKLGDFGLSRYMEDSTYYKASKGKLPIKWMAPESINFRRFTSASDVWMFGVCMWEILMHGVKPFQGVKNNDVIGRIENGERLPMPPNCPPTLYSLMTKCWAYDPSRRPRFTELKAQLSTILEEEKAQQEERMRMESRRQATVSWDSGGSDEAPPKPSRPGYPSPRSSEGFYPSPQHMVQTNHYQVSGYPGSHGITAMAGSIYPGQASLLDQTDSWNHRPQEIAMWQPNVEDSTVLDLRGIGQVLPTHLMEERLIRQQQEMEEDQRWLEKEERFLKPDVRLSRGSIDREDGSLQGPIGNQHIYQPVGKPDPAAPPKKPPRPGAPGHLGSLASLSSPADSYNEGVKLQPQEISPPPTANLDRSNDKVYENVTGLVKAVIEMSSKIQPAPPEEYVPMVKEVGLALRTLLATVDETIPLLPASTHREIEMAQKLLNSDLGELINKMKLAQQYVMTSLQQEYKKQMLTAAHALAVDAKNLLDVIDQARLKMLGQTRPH
# [29] = target: Proto-oncogene tyrosine-protein kinase Src (Homo sapiens) (UniProt P12931); test: Inhibition of human SRC phosphorylation in MDA-MB-231 cells at 100 uM after 30 mins by Western blot analysis; assay type: cell-based; outline: as §4
# Chain of Proto-oncogene tyrosine-protein kinase Src (Homo sapiens) (P12931 2-536 limits assumed): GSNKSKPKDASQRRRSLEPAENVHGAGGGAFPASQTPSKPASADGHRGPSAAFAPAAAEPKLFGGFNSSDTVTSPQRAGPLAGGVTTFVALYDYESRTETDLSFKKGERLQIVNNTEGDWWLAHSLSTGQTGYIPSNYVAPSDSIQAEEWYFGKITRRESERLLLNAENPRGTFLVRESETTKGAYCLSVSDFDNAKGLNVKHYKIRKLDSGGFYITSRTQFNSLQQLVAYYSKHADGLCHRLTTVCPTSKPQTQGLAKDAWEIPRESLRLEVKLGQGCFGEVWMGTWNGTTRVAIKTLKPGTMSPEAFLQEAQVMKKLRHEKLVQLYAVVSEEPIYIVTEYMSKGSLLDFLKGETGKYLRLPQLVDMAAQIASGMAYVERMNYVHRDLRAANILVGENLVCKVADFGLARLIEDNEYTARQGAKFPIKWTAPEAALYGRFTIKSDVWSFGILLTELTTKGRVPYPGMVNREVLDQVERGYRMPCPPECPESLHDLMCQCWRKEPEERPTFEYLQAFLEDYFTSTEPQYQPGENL
# MDA-MB-231 [30] = test: Induction of apoptosis in human MDA-MB-231 cells assessed as apoptotic cells at 50 uM after 24 hrs by annexin V-FITC and propidium iodide staining (reference value: 4%); assay type: functional; outline: as §1
compound,measurement,setting,value
Cc1cc(C)cc(NC(=O)c2cnn(-c3ccc(C(C)C)cc3)c2C2CCNCC2)c1,Activity,MDA-MB-231 [1],21%
same,CL/F,[2],0.7 mL/min
same,IC50,HUVEC,3 µM
same,Activity,[3],Dose-dependent effect
same,inhibition,Nucleic Acid [4],< 10%
same,inhibition,[5],93%
same,IC50,MDA-MB-231 [6],30 µM
same,MTD,[7],150 mg/kg
same,inhibition,MDA-MB-231 [8],Active
same,IC50,MDA-MB-231 [9],40 µM
same,AUC(0-inf),[10],47200 ng·h/mL
same,Tmax,[11],1 h
same,Activity,[12],20%
same,IC50,MDA-MB-231 [13],45 µM
same,Cmax,[14],4410 ng/mL
same,inhibition,Nucleic Acid [15],inactive
same,Activity,MDA-MB-231 [16],51%
same,Activity,TMB-231,Active
same,half-life,[17],2.18 h
same,inhibition,[18],60%
same,IC50,MDA-MB-231 [19],6 µM
same,inhibition,Nucleic Acid [20],inactive
same,inhibition at 25 µM,CYP2C9 [21],20%
same,IC50,[22],25 µM
same,inhibition,[22],Dose-dependent effect
Nc1ccc(S(=O)(=O)Nc2ccnn2-c2ccccc2)cc1 [SULFAPHENAZOLE],inhibition at 5 µM,CYP2C9 [23],69%
c1ccc(C[C@H](CCNCc2ccc3c(c2)OCO3)c2ccc3c(c2)OCO3)cc1 (racemic),Activity,[3],Dose-dependent effect
same,inhibition,Nucleic Acid [4],30%
same,inhibition,[24],Active
same,inhibition,[25],Active
same,inhibition,[26],Active
same,IC50,[27],20 µM
same,inhibition (INH),Cytochrome P450 2C9,Active
same,inhibition,Nucleic Acid [15],inactive
same,inhibition,[28],inactive
same,inhibition,Nucleic Acid [20],inactive
same,inhibition at 25 µM,CYP2C9 [21],80%
same,inhibition,[29],inactive
CN(C)c1ccc(CNCCC(Cc2ccccc2)c2ccc3c(c2)OCO3)cc1 (racemic),Activity,MDA-MB-231 [1],22%
same,Activity,MDA-MB-231 [30],46%
same,Ki,[3],20 µM
same,inhibition,Nucleic Acid [4],30%
same,inhibition,MDA-MB-231 [8],Active
same,inhibition (INH),Cytochrome P450 2C9,Active
same,inhibition,Nucleic Acid [15],inactive
same,inhibition,Nucleic Acid [20],inactive
same,inhibition at 25 µM,CYP2C9 [21],80%
same,inhibition,[22],Dose-dependent effect
